# pIC50: −log10 of the molar value.
# System: Rattus norvegicus
# Test: Compound was evaluated in vivo for the inhibition of LPS-stimulated serum TNF-alpha production in rat after oral administration at a dose 50 mg/kg
# Type: functional
# How it was run: (§1)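 Male SD rats, 6 weeks old, given compound orally as a suspension in 0.5% CMC. LPS (E. coli B055:B5, 0.1 mg/kg) injected iv 1 h after dosing. Animals killed and bled 90 min later. Serum TNF-α measured by ELISA. ED50 derived from TNF-α yield relative to LPS controls without compound.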
row,SMILES,inhibition in vivo at 50 mg/kg [%]
1,CC(=O)N1CCc2c(sc(NC(=O)C3CC3)c2C(=O)c2ccccc2)C1,34.1
2,CC(=O)N1CCc2c(sc(NC(=O)C(C)C)c2C(=O)c2ccccc2)C1,35
3,CC(=O)N1CCc2c(sc(NC(=O)C3CC3)c2C(=O)c2ccccc2C)C1,58.6
4,CCOC(=O)c1c(NC(=O)C(C)C)sc2c1CCN(C(C)=O)C2,49.1
5,CC(=O)N1CCc2c(sc(NC(=O)C(C)C)c2C(=O)c2ccccc2C)C1,3.9
6,CC(=O)c1c(NC(=O)C(C)C)sc2c1CCN(C(C)=O)C2,22.7
7,CC(=O)N1CCc2c(sc(NC(=O)C3CC3)c2C(=O)c2ccccc2Cl)C1,35
8,CC(=O)c1c(NC(=O)C2CC2)sc2c1CCN(C(C)=O)C2,31.3
9,CC(=O)N1CCc2c(sc(NC(=O)C(C)C)c2C(=O)c2ccccc2Cl)C1,2.4
10,CCOC(=O)c1c(NC(=O)C2CC2)sc2c1CCN(C(C)=O)C2,64.2

# Organism: Rattus norvegicus
# Test: In vitro inhibition of lipopolysaccharide stimulated tumor necrosis factor-alpha production in rat whole blood
# Type: functional
# How it was run: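 Rat whole blood diluted to 50% in RPMI-1640 containing streptomycin and penicillin. Compound in DMSO, or DMSO vehicle, preincubated for 30 min at 37 °C in 5% CO2. Stimulated with 10 µg/mL LPS (E. coli B055:B5) and incubated 4 h under the same conditions. IC50 taken for inhibition of TNF-α production.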
row,SMILES,pIC50
1,CN1CCc2c(sc(NC(=O)C3CC3)c2C(=O)c2ccccc2Cl)C1,5.89
2,CC(=O)N1CCc2c(sc(NC(=O)C(C)N)c2C(=O)c2ccccc2Cl)C1 (configuration not stated),5.10
3,CC(=O)N1CCc2c(sc(NC(=O)C(C)C)c2C(C)O)C1 (configuration not stated),4.42
4,CC(=O)N1CCc2c(C(=O)c3ccccc3Cl)csc2C1,4.42
5,CC(=O)Nc1sc2c(c1C(=O)c1ccccc1Cl)CCN(C(C)=O)C2,5.02
6,O=C(c1ccccc1Cl)c1c(NC(=O)C2CC2)sc2c1CCN(C(=O)C1CC1)C2,6.05
7,CC(C)C(=O)Nc1sc2c(c1C(=O)c1ccccc1Cl)CCN(C)C2,5.70
8,O=C(Nc1sc2c(c1C(=O)c1ccccc1Cl)CCN(Cc1ccccc1)C2)c1ccccc1,< 4.00
9,O=C(c1ccccc1Cl)c1c(N(CC2CCCCC2)CC2CCCCC2)sc2c1CCN(C(=O)C1CC1)C2,< 4.00
10,C[C@@H]1C[C@H]2[C@@H]3CCC4=CC(=O)C=C[C@]4(C)[C@@]3(F)[C@@H](O)C[C@]2(C)[C@@]1(O)C(=O)CO [DEXAMETHASONE],7.70
11,CC(=O)N1CCc2c(sc(NC(=O)C3CC3)c2C(=O)c2ccccc2)C1,5.52
12,CC(=O)N1CCc2c(sc(N(C)C(=O)C3CC3)c2C(=O)c2ccccc2Cl)C1,4.13
13,COc1ccc(C(=O)c2c(NC(C)=O)sc3c2CCN(C(C)=O)C3)cc1OC,4.34
14,CC(=O)N1CCc2c(sc(NC(=O)C(C)C)c2C(=O)c2ccccc2)C1,5.52
15,CCN(CC)C(=O)Nc1sc2c(c1C(=O)c1ccccc1Cl)CCN(C(C)=O)C2,6.29
16,CC(=O)N1CCc2c(sc(NC(=O)C3CCC3)c2C(=O)c2ccccc2Cl)C1,5.54
17,CC(=O)N1CCc2c(sc(NC(=O)C3CC3)c2C(=O)c2ccccc2C)C1,5.54
18,CC(=O)N1CCc2c(sc(NC(=O)C(C)Cl)c2C(=O)c2ccccc2Cl)C1 (configuration not stated),4.92
19,CC(=O)N1CCc2c(sc(N(C)C(=O)C(C)C)c2C(=O)c2ccccc2Cl)C1,4.48
20,CC(=O)N1CCc2c(sc(N(CC3CCCCC3)CC3CCCCC3)c2C(=O)c2ccccc2Cl)C1,4.00
21,CCOC(=O)c1c(NC(=O)C(C)C)sc2c1CCN(C(C)=O)C2,4.66
22,CC(=O)N1CCc2c(sc(NC(=O)C(C)C)c2C(=O)c2cccc(Cl)c2)C1,5.12
23,CC(=O)N1CCc2c(sc(NC(=O)C(C)(C)C)c2C(O)c2ccccc2Cl)C1 (configuration not stated),4.72
24,CCN1CCc2c(sc(NC(=O)C(C)C)c2C(O)c2ccccc2Cl)C1 (configuration not stated),4.00

row,SMILES,pIC50
1,CC(=O)CCCCn1c(=O)c2c(ncn2C)n(C)c1=O [PENTOXIFYLLINE],4.40
2,CC(=O)N1CCc2c(sc(NC(=O)C3CCCCC3)c2C(=O)c2ccccc2Cl)C1,4.41
3,COc1cccc(OC)c1C(=O)c1c(NC(C)=O)sc2c1CCN(C(C)=O)C2,4.06
4,CC(=O)N1CCc2c(sc(NC(=O)C(C)(C)C)c2C(=O)c2ccccc2Cl)C1,5.47
5,CC(=O)N1CCc2c(sc(NC(=O)C(C)(C)C)c2Cc2ccccc2Cl)C1,4.54
6,COc1ccc(C(=O)c2c(NC(C)=O)sc3c2CCN(C(C)=O)C3)cc1,4.59
7,CC(=O)N1CCc2c(sc(NC(=O)c3ccncc3)c2C(=O)c2ccccc2Cl)C1,4.68
8,CCN1CCc2c(sc(N(CC)C(=O)C(C)C)c2C(=O)c2ccccc2Cl)C1,5.00
9,CCc1c(NC(=O)C(C)C)sc2c1CCN(C(C)=O)C2,4.64
10,CC(C)CN(CC(C)C)c1sc2c(c1C(=O)c1ccccc1Cl)CCN(C(=O)C1CC1)C2,< 4.00
11,Nc1sc2c(c1C(=O)c1ccccc1Cl)CCNC2,< 4.00
12,CC(=O)N1CCc2c(sc(NC(=O)c3cccnc3)c2C(=O)c2ccccc2)C1,4.85
13,CC(=O)N1CCc2c(sc(N(CC(C)C)CC(C)C)c2C(=O)c2ccccc2Cl)C1,4.52
14,CCC(=O)Nc1sc2c(c1C(=O)c1ccccc1Cl)CCN(C(C)=O)C2,4.82
15,CC(=O)N1CCc2c(sc(NC(=O)c3ccccc3)c2C(=O)c2ccccc2Cl)C1,4.34
16,CC(=O)N1CCc2c(sc(NC(=O)C(C)C)c2C(=O)c2ccccc2C)C1,5.41
17,CCNC(=O)Nc1sc2c(c1C(=O)c1ccccc1Cl)CCN(C(C)=O)C2,5.00
18,CC(=O)N1CCc2c(sc(NC(=O)C(C)C)c2C(=O)c2ccc(Cl)cc2)C1,< 4.00
19,CC(C)C(=O)Nc1sc2c(c1C(=O)c1ccccc1Cl)CCNC2,5.40
20,O=C(c1ccccc1Cl)c1c(NC(=O)C2CC2)sc2c1CCN(Cc1ccccc1)C2,5.19
21,CC(=O)N1CCc2c(sc(NC(=O)C(C)Br)c2C(=O)c2ccccc2Cl)C1 (configuration not stated),5.22
22,CC(=O)N1CCc2c(sc(NC(=O)c3cccnc3)c2C(=O)c2cccc(Cl)c2)C1,4.44
23,CCOC(=O)c1c(NC(=O)c2cccnc2)sc2c1CCN(C(C)=O)C2,4.66
24,CC(=O)c1c(NC(=O)C(C)C)sc2c1CCN(C(C)=O)C2,4.46

row,SMILES,pIC50
1,CC(C)C(=O)Nc1sc2c(c1C(=O)c1ccccc1Cl)CCN(C(=O)C1CC1)C2,5.59
2,CCN(CC)C(=O)Nc1sc2c(c1C(=O)c1c(OC)cccc1OC)CCN(C(C)=O)C2,5.42
3,O=C(Nc1sc2c(c1C(=O)c1ccccc1Cl)CCN(Cc1ccccc1)C2)c1cccnc1,5.15
4,CCCCCCC(=O)Nc1sc2c(c1C(=O)c1ccccc1Cl)CCN(C(C)=O)C2,< 4.00
5,CC(C)C(=O)Nc1sc2c(c1C(=O)c1ccccc1Cl)CCN(Cc1ccccc1)C2,5.30
6,CC(=O)N1CCc2c(sc(NC(=O)C3CC3)c2C(=O)c2ccccc2Cl)C1,5.52
7,CC(=O)N1CCc2c(sc(NC(=O)c3ccccc3)c2C(=O)c2ccccc2)C1,4.32
8,CC(=O)c1c(NC(=O)C2CC2)sc2c1CCN(C(C)=O)C2,4.55
9,CCN1CCc2c(sc(NC(=O)C(C)C)c2C(=O)c2ccccc2Cl)C1,6.04
10,CC(=O)N1CCc2c(sc(NC(=O)C3CC3)c2C(=O)c2cccc(Cl)c2)C1,4.70
11,CC(=O)N1CCc2c(sc(NC(=O)CCc3ccccc3)c2C(=O)c2ccccc2Cl)C1,< 4.00
12,CC(=O)N1CCc2c(sc(NC(=O)C(C)C)c2C(=O)c2ccccc2Cl)C1,5.59
13,CCN(CC)C(=O)N(C)c1sc2c(c1C(=O)c1ccccc1Cl)CCN(C(C)=O)C2,5.00
14,CC(=O)N1CCc2c(sc(N)c2C(=O)c2ccccc2Cl)C1,4.14
15,CCOC(=O)c1c(NC(=O)C2CC2)sc2c1CCN(C(C)=O)C2,5.00
16,CC(=O)N1CCc2c(sc(NC(=O)/C=C/c3ccccc3)c2C(=O)c2ccccc2Cl)C1,< 4.00
17,O=C(Nc1sc2c(c1C(=O)c1ccccc1Cl)CCN(C(=O)C1CC1)C2)c1cccnc1,5.41
18,CC(=O)N1CCc2c(sc(NC(=O)CCl)c2C(=O)c2ccccc2Cl)C1,< 4.00
19,CCN1CCc2c(sc(NC(=O)C(C)C)c2C(=O)c2ccc3c(c2)OCO3)C1,4.11
20,CC(=O)N1CCc2c(sc(NC(=O)c3cccnc3)c2C(=O)c2ccccc2Cl)C1,4.92
21,O=C(Nc1sc2c(c1C(=O)c1ccccc1Cl)CCN(C(=O)C1CC1)C2)c1ccccc1,< 4.00
22,CC(=O)N1CCc2c(sc(NC(=O)c3ccc(F)cc3)c2C(=O)c2ccccc2Cl)C1,4.00

# System: Rattus norvegicus
# Test: Compound was evaluated in vivo for the inhibition of LPS-stimulated serum TNF-alpha production in rat after oral administration of the compound
# Type: functional
# How it was run: as §1
row,SMILES,ED50 [mg/kg]
1,C[C@@H]1C[C@H]2[C@@H]3CCC4=CC(=O)C=C[C@]4(C)[C@@]3(F)[C@@H](O)C[C@]2(C)[C@@]1(O)C(=O)CO [DEXAMETHASONE],0.12

# System: Rattus norvegicus
# Test: Compound was evaluated in vivo for the inhibition of LPS-stimulated serum TNF-alpha production in rat after oral administration at a dose 100 mg/kg
# Type: functional
# How it was run: as §1
row,SMILES,inhibition in vivo at 100 mg/kg [%]
1,CC(=O)CCCCn1c(=O)c2c(ncn2C)n(C)c1=O [PENTOXIFYLLINE],74.4

# — ChEMBL document CHEMBL1135145, “Synthesis and bioactivities of novel 4,5,6,7-tetrahydrothieno[2,3-c]pyridines as inhibitors of tumor necrosis factor-alpha (TNF-alpha) production” (Bioorg Med Chem Lett, 2002)
